{"data": "Experimental data gathered from unrelated publications", "effect on": "cell growth or viability", "note": "Each line is one published result; the experiments were not run side by side. pEC50, pIC50: −log10 of the molar value."}
{"Structure (SMILES)": "CCC[C@H]1NC(=O)[C@H](Cc2cc(Cl)ccc2-c2cnn(C)c2)N(C)C(=O)[C@H](CC(C)C)NC(=O)[C@@H](N(C)C(=O)[C@H](CCCCN2CCOCC2)NC(=O)[C@@H](c2cccnc2)C2CCCCC2)CCCCNC1=O", "cell line": "NCI-H69", "assay": "MTT", "setting": "5 days", "endpoint": "GI50", "result": "5.2 µM"}
{"Structure (SMILES)": "COc1cc2c3c(n(CCCNCCO)c(=O)c2cc1OC)-c1nc2c(cc1C3=O)OCO2", "cell line": "RPMI-8226", "assay": "MTS", "setting": "72 h", "endpoint": "pIC50", "result": 6.25}
{"Structure (SMILES)": "C=C(F)C(=O)N1CCN(c2nc(OC[C@@H]3CCCN3C)nc3c2CCN(c2cccc4cccc(Cl)c24)C3)C[C@@H]1CC#N", "cell line": "TOV21G", "assay": "ATP luminescence", "endpoint": "pIC50", "result": "< 5.00"}
{"Structure (SMILES)": "CCNCCCn1c2c(c3cc(OC)c(OC)cc3c1=O)C(=O)c1cc3c(nc1-2)OCO3", "cell line": "RPMI-8226", "assay": "MTS", "setting": "72 h", "endpoint": "pIC50", "result": 6.72}
{"Structure (SMILES)": "C=CC(=O)NC1CCN(c2ncc3ncnc(Nc4ccc(Oc5ccc6c(c5)ncn6C)c(C)c4)c3n2)CC1", "cell line": "CAL-120", "endpoint": "pEC50", "result": 5.31}
{"Structure (SMILES)": "C[C@H](NC(=O)[C@H](CC(=O)NCC(C)(C)C)NC(=O)C(=O)c1c[nH]c2ccccc12)C(=O)NCc1ccc(F)cc1F", "cell line": "RPMI-8226", "assay": "MTS", "setting": "72 h", "endpoint": "pIC50", "result": 4.94}
{"Structure (SMILES)": "C=CC(=O)N1CCN(c2nc(=O)n(-c3c(C)ccnc3C(C)C)c3nc(-c4c(O)cccc4F)c(F)cc23)[C@@H](C)C1", "cell line": "TOV21G", "assay": "ATP luminescence", "endpoint": "pIC50", "result": "< 5.00"}
{"Structure (SMILES)": "COc1cccc2c1C(=O)c1c(O)c3c(c(O)c1C2=O)C[C@@](O)(C(=O)CO)C[C@@H]3O[C@H]1C[C@H](N)[C@H](O)[C@H](C)O1", "cell line": "MDA-MB-157", "assay": "MTT", "setting": "72 h", "endpoint": "pIC50", "result": 6.30}
{"Structure (SMILES)": "CCCN1C(=O)[C@H](CC(C)C)NC(=O)[C@@H](N(C)C(=O)[C@H](CC2CCC2)NC(=O)[C@@H]2C[C@@H](F)CN2C(=O)[C@@](C)(O)C(F)(F)F)CCCCNC(=O)C2(CC2)NC(=O)[C@@H]1Cc1cc(Cl)ccc1Cl", "cell line": "NCI-H69", "assay": "MTT", "setting": "5 days", "endpoint": "GI50", "result": "0.006 µM"}
